Our source for the MIC values is ChEMBL document CHEMBL1132751, “Structure-activity relationships of trans-3,5-disubstituted pyrrolidinylthio-1beta-methylcarbapenems. Part 1: J-111,347 and related compounds” (2000).

≈ marks a conversion by molar mass, not a printed value.

Assay type in all cases: functional
For assay [1], the system named is Staphylococcus aureus. Briefly: In vitro antibacterial activity was determined against Staphylococcus aureus 209P NIHJ JCI.
The subject of assay [2] is Staphylococcus aureus. Briefly: In vitro antibacterial activity was determined against methicillin-resistant Staphylococcus aureus pMS520/Smith. In a few lines: (§1)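 Minimum inhibitory concentration determined by agar dilution. The S. aureus pMS520/Smith and S. epidermidis MB5181 strains are methicillin-resistant isolates.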
Assay [3] deals with Staphylococcus epidermidis. As to the kind of experiment: In vitro antibacterial activity was determined against methicillin-resistant Staphylococcus epidermidis MB5181. A digest of the protocol:
as §1

For assay [4], the system named is Pseudomonas aeruginosa. As to the kind of experiment: In vitro antibacterial activity was determined against ceftazidime- resistant Pseudomonas aeruginosa AKR17. In a few lines:
as §1

In assay [5] the test system is Escherichia coli. Briefly: In vitro antibacterial activity was determined against Escherichia coli NIHJ JC2.
The subject of assay [6] is Pseudomonas aeruginosa. As to the kind of experiment: In vitro antibacterial activity was determined against Pseudomonas aeruginosa AK109.
The subject of assay [7] is Staphylococcus aureus. Briefly: TIn vitro antibacterial activity against methicillin-resistant Staphylococcus aureus pMS520/Smith. In a few lines:
as §1

Consider `C[C@@H](O)[C@H]1C(=O)N2C(C(=O)O)=C(S[C@@H]3CN[C@H](CNc4ccccc4)C3)[C@H](C)[C@H]12`, for which the MIC in assay [1] was below 0.006 µg/mL; in assay [2], 12.5 µg/mL (≈ 29.9 µM); in assay [3], 6.25 µg/mL (≈ 15 µM); in assay [4], 25 µg/mL (≈ 59.9 µM); in assay [5], 0.05 µg/mL (≈ 0.12 µM); in assay [6], 12.5 µg/mL (≈ 29.9 µM).

`C[C@@H](O)[C@H]1C(=O)N2C(C(=O)O)=C(S[C@@H]3CN[C@H](COc4ccc(CN)cc4)C3)[C@H](C)[C@H]12`: the MIC in assay [1] was below 0.006 µg/mL; in assay [2], 3.13 µg/mL (≈ 6.99 µM); in assay [3], 6.25 µg/mL (≈ 14 µM); in assay [4], 12.5 µg/mL (≈ 27.9 µM); in assay [5], 0.025 µg/mL (≈ 0.0559 µM); in assay [6], 1.56 µg/mL (≈ 3.49 µM).

Regarding `C[C@@H](O)[C@H]1C(=O)N2C(C(=O)O)=C(S[C@@H]3CN[C@H](CCc4ccccc4)C3)[C@H](C)[C@H]12`, the MIC in assay [1] is below 0.006 µg/mL; in assay [2] it was 6.25 µg/mL (≈ 15 µM); in assay [3], 3.13 µg/mL (≈ 7.51 µM); in assay [4], above 50 µg/mL; in assay [5], 0.05 µg/mL (≈ 0.12 µM); in assay [6], 25 µg/mL (≈ 60 µM).

Consider `C[C@@H](O)[C@H]1C(=O)N2C(C(=O)O)=C(S[C@@H]3CN[C@@H](CSc4ccc(CN)cc4)C3)[C@H](C)[C@H]12`, for which the minimal inhibitory concentration (MIC) in assay [1] is below 0.006 µg/mL; in assay [2], 3.13 µg/mL (≈ 6.75 µM); in assay [3], 3.13 µg/mL (≈ 6.75 µM); in assay [4], 12.5 µg/mL (≈ 27 µM); in assay [5], 0.05 µg/mL (≈ 0.108 µM); in assay [6], 1.56 µg/mL (≈ 3.36 µM).

In the case of `C[C@@H](O)[C@H]1C(=O)N2C(C(=O)O)=C(S[C@@H]3CN[C@@H](c4ccc(CN)cc4)C3)[C@H](C)[C@H]12`, the MIC in assay [1] is below 0.006 µg/mL; in assay [2], 0.78 µg/mL (≈ 1.87 µM); in assay [3], 1.56 µg/mL (≈ 3.74 µM); in assay [4], 3.13 µg/mL (≈ 7.5 µM); in assay [5], 0.025 µg/mL (≈ 0.0599 µM); in assay [6], 0.39 µg/mL (≈ 0.934 µM).

Regarding `C[C@@H](O)[C@H]1C(=O)N2C(C(=O)O)=C(S[C@@H]3CN[C@H](COc4ccccc4)C3)[C@H](C)[C@H]12`, the MIC in assay [1] was 0.012 µg/mL (≈ 0.0287 µM); in assay [2], 25 µg/mL (≈ 59.7 µM); in assay [3], 25 µg/mL (≈ 59.7 µM); in assay [4], above 50 µg/mL; in assay [5] it was 0.39 µg/mL (≈ 0.932 µM); in assay [6] it was 25 µg/mL (≈ 59.7 µM).

For `C[C@@H](O)[C@H]1C(=O)N2C(C(=O)O)=C(S[C@@H]3CN[C@H](CSc4ccc(CN)cc4)C3)[C@H](C)[C@H]12`, the MIC was below 0.006 µg/mL in assay [1]; 1.56 µg/mL (≈ 3.36 µM) in assay [2]; 3.13 µg/mL (≈ 6.75 µM) in assay [3]; 3.13 µg/mL (≈ 6.75 µM) in assay [4]; 0.025 µg/mL (≈ 0.0539 µM) in assay [5]; 0.78 µg/mL (≈ 1.68 µM) in assay [6].

As to `C[C@@H](O)[C@H]1C(=O)N2C(C(=O)O)=C(S[C@@H]3CN[C@@H](Cc4ccc(CN)cc4)C3)[C@H](C)[C@H]12`, the MIC in assay [1] is 0.05 µg/mL (≈ 0.116 µM); in assay [2], 12.5 µg/mL (≈ 29 µM); in assay [3], 12.5 µg/mL (≈ 29 µM); in assay [4], above 100 µg/mL; in assay [5], 0.39 µg/mL (≈ 0.904 µM); in assay [6], 25 µg/mL (≈ 57.9 µM).

With `C[C@@H](O)[C@H]1C(=O)N2C(C(=O)O)=C(S[C@@H]3CN[C@H](Cc4ccc(CN)cc4)C3)[C@H](C)[C@H]12`, the MIC in assay [1] was below 0.006 µg/mL; in assay [2], 3.13 µg/mL (≈ 7.25 µM); in assay [3] it was 3.13 µg/mL (≈ 7.25 µM); in assay [4], 6.25 µg/mL (≈ 14.5 µM); in assay [5], 0.025 µg/mL (≈ 0.0579 µM); in assay [6] it was 0.39 µg/mL (≈ 0.904 µM).

`C[C@@H](O)[C@H]1C(=O)N2C(C(=O)O)=C(S[C@@H]3CN[C@H](Cc4ccccc4)C3)[C@H](C)[C@H]12`: the MIC is below 0.006 µg/mL in assay [1]; 6.25 µg/mL (≈ 15.5 µM) in assay [2]; 3.13 µg/mL (≈ 7.78 µM) in assay [3]; above 50 µg/mL in assay [4]; 0.1 µg/mL (≈ 0.248 µM) in assay [5]; 25 µg/mL (≈ 62.1 µM) in assay [6].

Take `C[C@@H](O)[C@H]1C(=O)N2C(C(=O)O)=C(S[C@@H]3CN[C@H](CSc4ccccc4)C3)[C@H](C)[C@H]12`: the MIC was below 0.006 µg/mL in assay [1]; 6.25 µg/mL (≈ 14.4 µM) in assay [2]; 3.13 µg/mL (≈ 7.2 µM) in assay [3]; 50 µg/mL (≈ 115 µM) in assay [4]; 0.1 µg/mL (≈ 0.23 µM) in assay [5]; 50 µg/mL (≈ 115 µM) in assay [6].

As for `C[C@@H](O)[C@H]1C(=O)N2C(C(=O)O)=C(S[C@@H]3CN[C@H](CCc4ccc(CN)cc4)C3)[C@H](C)[C@H]12`, the MIC in assay [1] is below 0.006 µg/mL; in assay [2], 3.13 µg/mL (≈ 7.02 µM); in assay [3], 25 µg/mL (≈ 56.1 µM); in assay [4], 6.25 µg/mL (≈ 14 µM); in assay [5], 0.025 µg/mL (≈ 0.0561 µM); in assay [6], 0.78 µg/mL (≈ 1.75 µM).

Take `C[C@@H](O)[C@H]1C(=O)N2C(C(=O)O)=C(S[C@@H]3CN[C@H](c4ccc(CN)cc4)C3)[C@H](C)[C@H]12`: the minimal inhibitory concentration (MIC) was below 0.006 µg/mL in assay [1]; 3.13 µg/mL (≈ 7.5 µM) in assay [3]; 6.25 µg/mL (≈ 15 µM) in assay [4]; 1.56 µg/mL (≈ 3.74 µM) in assay [7]; 0.025 µg/mL (≈ 0.0599 µM) in assay [5]; 0.78 µg/mL (≈ 1.87 µM) in assay [6].

As for `C[C@@H](O)[C@H]1C(=O)N2C(C(=O)O)=C(S[C@@H]3CN[C@H](CNc4ccc(CN)cc4)C3)[C@H](C)[C@H]12`, the MIC in assay [1] is below 0.006 µg/mL; in assay [2], 3.13 µg/mL (≈ 7.01 µM); in assay [3], 6.25 µg/mL (≈ 14 µM); in assay [4] it was 12.5 µg/mL (≈ 28 µM); in assay [5], 0.025 µg/mL (≈ 0.056 µM); in assay [6] it was 1.56 µg/mL (≈ 3.49 µM).

On to `C[C@@H](O)[C@H]1C(=O)N2C(C(=O)O)=C(SCCNC=N)C[C@H]12.O`, for which the MIC in assay [1] was below 0.006 µg/mL; in assay [2], 50 µg/mL; in assay [3], 50 µg/mL; in assay [4], 3.13 µg/mL; in assay [5], 0.01 µg/mL; in assay [6] it was 1.56 µg/mL.

On to `CN[C@H](CC(C)C)C(=O)N[C@H]1C(=O)N[C@@H](CC(N)=O)C(=O)N[C@H]2C(=O)N[C@H]3C(=O)N[C@H](C(=O)N[C@H](C(=O)O)c4cc(O)cc(O)c4-c4cc3ccc4O)[C@H](O)c3ccc(c(Cl)c3)Oc3cc2cc(c3O[C@@H]2O[C@H](CO)[C@@H](O)[C@H](O)[C@H]2O[C@H]2C[C@](C)(N)[C@H](O)[C@H](C)O2)Oc2ccc(cc2Cl)[C@H]1O` [VANCOMYCIN], for which the MIC in assay [2] was 0.78 µg/mL (≈ 0.538 µM); in assay [4], above 100 µg/mL; in assay [5] it was above 100 µg/mL; in assay [6], above 100 µg/mL.
